{"source": "ChEMBL document CHEMBL5149984", "about": "“Discovery of HN37 as a Potent and Chemically Stable Antiepileptic Drug Candidate” (J Med Chem, 2021)", "key": {"[1]": {"target": "Potassium voltage-gated channel subfamily KQT member 2 (Rattus norvegicus) (UniProt O88943)", "sequence (O88943 whole entry)": "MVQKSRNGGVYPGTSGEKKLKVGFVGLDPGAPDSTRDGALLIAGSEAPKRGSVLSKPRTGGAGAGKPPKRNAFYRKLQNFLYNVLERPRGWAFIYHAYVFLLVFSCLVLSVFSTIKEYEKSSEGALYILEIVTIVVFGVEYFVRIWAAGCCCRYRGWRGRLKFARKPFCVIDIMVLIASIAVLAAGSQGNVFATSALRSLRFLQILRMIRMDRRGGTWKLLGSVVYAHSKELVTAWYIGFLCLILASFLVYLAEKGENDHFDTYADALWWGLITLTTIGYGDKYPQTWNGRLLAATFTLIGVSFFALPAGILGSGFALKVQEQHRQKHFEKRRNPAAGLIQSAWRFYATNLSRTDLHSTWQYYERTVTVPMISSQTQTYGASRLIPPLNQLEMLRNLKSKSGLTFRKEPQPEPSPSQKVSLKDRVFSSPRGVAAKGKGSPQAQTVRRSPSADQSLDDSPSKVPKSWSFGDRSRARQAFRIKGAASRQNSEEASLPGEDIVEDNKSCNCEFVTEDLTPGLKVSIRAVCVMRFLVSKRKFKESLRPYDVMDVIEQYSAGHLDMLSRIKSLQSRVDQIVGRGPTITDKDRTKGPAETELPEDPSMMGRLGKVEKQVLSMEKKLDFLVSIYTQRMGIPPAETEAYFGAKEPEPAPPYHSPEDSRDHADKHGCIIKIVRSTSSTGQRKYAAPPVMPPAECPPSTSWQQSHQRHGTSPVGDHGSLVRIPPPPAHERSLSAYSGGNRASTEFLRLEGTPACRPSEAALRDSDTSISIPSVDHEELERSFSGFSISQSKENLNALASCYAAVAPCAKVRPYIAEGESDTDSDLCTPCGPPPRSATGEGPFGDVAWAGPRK", "test": "Agonist activity at rat KCNQ2 channel expressed in CHO cells assessed as shift of half voltage of maximal activation at 0.1 uM by patch clamp method", "assay_type": "cell-based", "settings": "filed as agonist", "outline": "(§1)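 Whole-cell patch clamp at room temperature on CHO cells (DMEM/F12, 10% FBS) transiently co-transfected with EGFP and hKCNQ1, rKCNQ2, rKCNQ3 A278T, hKCNQ4 or hKCNQ5; KCNQ2/3 at 1:1 cDNA ratio. Pipette solution 145 mM KCl, 5 mM MgATP, pH 7.3; bath 140 mM NaCl, 5 mM KCl, pH 7.4, under perfusion. V1/2 from Boltzmann fits; I/I0 is current amplitude with versus without compound; n = 4−6.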"}, "[2]": {"target": "T1, Cytochrome P450 2C8 (Homo sapiens, UniProt P10632)", "T1 sequence (P10632 whole entry)": "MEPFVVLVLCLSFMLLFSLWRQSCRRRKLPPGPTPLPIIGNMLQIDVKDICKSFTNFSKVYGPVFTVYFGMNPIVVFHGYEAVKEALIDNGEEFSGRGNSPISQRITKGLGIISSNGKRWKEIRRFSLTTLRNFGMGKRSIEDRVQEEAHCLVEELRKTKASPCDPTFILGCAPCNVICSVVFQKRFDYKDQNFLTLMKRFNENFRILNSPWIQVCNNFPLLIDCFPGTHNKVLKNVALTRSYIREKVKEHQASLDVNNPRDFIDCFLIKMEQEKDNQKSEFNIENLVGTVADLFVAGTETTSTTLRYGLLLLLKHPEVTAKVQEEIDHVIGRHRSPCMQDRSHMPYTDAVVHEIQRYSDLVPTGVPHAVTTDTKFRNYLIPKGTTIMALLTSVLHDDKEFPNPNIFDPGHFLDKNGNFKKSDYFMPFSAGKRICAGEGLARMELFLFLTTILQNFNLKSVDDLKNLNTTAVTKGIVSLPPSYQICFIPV", "test": "Time dependent inhibition of human liver microsome CYP2C8 preincubated for 0.5 hrs in presence of NADPH followed by substrate addition by LC-MS/MS method", "assay_type": "ADME, microsomes", "outline": "(§2)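 Human liver microsomes preincubated 0.5 h with 0.10–50 μM test compound, with or without NADPH, then CYP-specific probe substrate added and incubation continued. Metabolite measured by LC-MS/MS; % activity remaining relative to no-compound control; IC50 fitted by Probit model. For CYP3A4, midazolam 1′-hydroxylation and testosterone 6β-hydroxylation were read separately.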"}, "[3]": {"target": "Cytochrome P450 2C9 (Homo sapiens, UniProt P11712)", "sequence (P11712 whole entry)": "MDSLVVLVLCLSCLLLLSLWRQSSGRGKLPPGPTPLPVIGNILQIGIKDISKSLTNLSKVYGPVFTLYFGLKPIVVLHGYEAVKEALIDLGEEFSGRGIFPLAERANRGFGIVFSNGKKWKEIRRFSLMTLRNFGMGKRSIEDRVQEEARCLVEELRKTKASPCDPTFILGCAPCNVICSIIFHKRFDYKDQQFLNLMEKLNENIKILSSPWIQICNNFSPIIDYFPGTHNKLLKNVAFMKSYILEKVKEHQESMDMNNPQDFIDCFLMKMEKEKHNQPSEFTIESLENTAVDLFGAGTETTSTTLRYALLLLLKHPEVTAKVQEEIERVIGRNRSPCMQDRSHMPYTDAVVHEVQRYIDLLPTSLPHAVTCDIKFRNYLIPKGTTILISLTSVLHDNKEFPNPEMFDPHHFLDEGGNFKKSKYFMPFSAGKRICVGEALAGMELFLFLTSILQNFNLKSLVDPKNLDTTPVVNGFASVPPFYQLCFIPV", "test": "Time dependent inhibition of human liver microsome CYP2C9 preincubated for 0.5 hrs in presence or absence of NADPH followed by substrate addition by LC-MS/MS method", "assay_type": "ADME, microsomes", "outline": "as §2"}, "[4]": {"organism": "Rattus norvegicus", "test": "Potency index, ratio of Topiramate ED50 to test compound ED50 for anticonvulsant activity in MES induced rat model of seizure after 1 hr", "assay_type": "functional"}, "[5]": {"target": "Potassium voltage-gated channel subfamily KQT member 2 (Rattus norvegicus) (UniProt O88943)", "test": "Potency index, ratio of retigabine EC50 to test compound EC50 for agonist activity at rat KCNQ2 channel expressed in CHO cells by patch clamp method", "assay_type": "cell-based"}, "[6]": {"test": "Metabolic stability in rat liver microsomes assessed as intrinsic clearance", "assay_type": "ADME, Microsome", "settings": "read-out: CLH"}, "[7]": {"target": "T2, Potassium voltage-gated channel subfamily KQT member 1 (Homo sapiens, UniProt P51787)", "T2 sequence (P51787 whole entry)": "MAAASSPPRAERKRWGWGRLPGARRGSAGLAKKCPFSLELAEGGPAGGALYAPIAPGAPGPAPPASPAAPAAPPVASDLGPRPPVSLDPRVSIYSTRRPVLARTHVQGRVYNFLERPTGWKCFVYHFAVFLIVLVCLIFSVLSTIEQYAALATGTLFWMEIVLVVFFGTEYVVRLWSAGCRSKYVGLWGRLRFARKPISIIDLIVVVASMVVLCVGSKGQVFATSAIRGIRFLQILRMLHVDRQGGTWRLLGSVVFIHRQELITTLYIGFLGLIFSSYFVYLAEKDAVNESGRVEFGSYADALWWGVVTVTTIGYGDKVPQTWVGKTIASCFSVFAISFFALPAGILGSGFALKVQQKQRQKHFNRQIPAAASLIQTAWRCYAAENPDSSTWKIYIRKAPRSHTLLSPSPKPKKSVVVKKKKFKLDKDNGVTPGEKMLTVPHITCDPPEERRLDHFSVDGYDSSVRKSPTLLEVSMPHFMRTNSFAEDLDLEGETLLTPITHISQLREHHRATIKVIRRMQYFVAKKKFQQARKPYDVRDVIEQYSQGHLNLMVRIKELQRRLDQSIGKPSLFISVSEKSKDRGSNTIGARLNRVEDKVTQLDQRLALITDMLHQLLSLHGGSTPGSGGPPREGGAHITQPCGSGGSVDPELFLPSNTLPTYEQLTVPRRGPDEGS", "test": "Agonist activity at human KCNQ1 channel expressed in CHO cells assessed as shift of half voltage of maximal activation at 0.1 uM by patch clamp method", "assay_type": "cell-based", "outline": "as §1"}, "[8]": {"target": "Potassium voltage-gated channel subfamily KQT member 2/member 3 (Rattus norvegicus) (UniProt O88943+O88944)", "test": "Potency index, ratio of retigabine EC50 to test compound EC50 for agonist activity at rat KCNQ2/3 channel expressed in CHO cells by patch clamp method", "assay_type": "cell-based"}, "[9]": {"test": "AUC(0 to t) in Sprague-Dawley rat blood at 6 mg/kg, po measured upto 24 hrs by LC-MS/MS method", "assay_type": "ADME, organism-based", "set-up": "time < 24 hrs, dose 6 mg/kg, route po", "outline": "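Separate experiment in male SD rats given 6 mg/kg orally; blood and brain concentrations measured concurrently. Samples extracted with acetonitrile (brain homogenized in 10 volumes acetonitrile and sonicated) and analysed by LC−MS/MS; AUC0−t by trapezoidal method.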"}, "[10]": {"test": "AUC(0 to t) in Sprague-Dawley rat at 6 mg/kg, po measured upto 24 hrs by LC-MS/MS method", "assay_type": "ADME, organism-based", "set-up": "dose 6 mg/kg, time < 24 hrs, route po", "settings": "in vivo", "outline": "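Male SD rats (180−220 g) dosed orally at 2, 6 or 20 mg/kg in escalating fashion, handled as in the mouse study: 12 h fast, acetonitrile extraction of plasma, LC−MS/MS quantification. AUC0−t by trapezoidal method to the last measurable concentration.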"}, "[11]": {"test": "Drug concentration in Kunming mouse plasma at 5 mg/kg", "assay_type": "ADME, organism-based", "settings": "in vivo", "outline": "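Male KM mice (18−24 g) fasted 12 h before and 2 h after dosing, given 5 mg/kg orally in 5% DMSO/5% Tween 80/90% normal saline (n = 3 per time point). Aortic blood taken at 0.25–24 h and whole brain collected. Acetonitrile extraction with internal standard, then LC−MS/MS. Bioavailability calculated against the 2 mg/kg i.v. arm.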"}, "[12]": {"test": "Tmax in Sprague-Dawley rat at 20 mg/kg, po measured upto 24 hrs by LC-MS/MS method", "assay_type": "ADME, organism-based", "settings": "in vivo", "outline": "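Male SD rats (180–220 g) dosed orally at 2, 6 and 20 mg/kg, handled like the mice: fasting, 5% DMSO/5% Tween 80/saline vehicle, acetonitrile extraction, LC-MS/MS of plasma. In a separate set at 6 mg/kg p.o., blood and brain were sampled together.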"}, "[13]": {"target": "T1, Cytochrome P450 2C8", "test": "Time dependent inhibition of human liver microsome CYP2C8 preincubated for 0.5 hrs in absence of NADPH followed by substrate addition by LC-MS/MS method", "assay_type": "ADME, microsomes", "outline": "as §2"}, "[14]": {"test": "Ratio of TD50 for Kunming mouse to ED50 for anticonvulsant activity in Kunming mouse", "assay_type": "toxicity", "settings": "read-out: Ratio TD50/ED50", "outline": "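KM mice given compound orally as a fresh 0.5% CMC-Na suspension (20 mL/kg), tested 1 h later. ED50 from the MES test (protection from hindlimb tonic extension; ear-clip stimulus 160 V). TD50 from the rotarod test as motor impairment. Both from dose–response nonlinear regression with 95% CI.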"}}, "data": [{"compound": "C#CCN(Cc1ccc(F)cc1)c1cc(C)c(NC(=O)OC)c(C)c1", "values": [{"measurement": "Activity", "setting": "[1]", "result": -35.6, "unit": "mV"}, {"measurement": "IC50", "setting": "[2]", "result": 35.2, "unit": "µM"}, {"measurement": "IC50", "setting": "[3]", "result": "> 50", "unit": "µM"}, {"measurement": "Ratio ED50", "setting": "[4]", "result": 18.7}, {"measurement": "Ratio EC50", "setting": "[5]", "result": 55}, {"measurement": "CLint scaled", "setting": "[6]", "result": 105, "unit": "mL/min/kg"}, {"measurement": "Activity", "setting": "[7]", "result": -5.47, "unit": "mV"}, {"measurement": "Ratio EC50", "setting": "[8]", "result": 125}, {"measurement": "AUC(0-t) at 24 h", "setting": "[9]", "result": 533, "unit": "ng·h/mL"}, {"measurement": "AUC(0-t) at 24 h", "setting": "[10]", "result": 1130, "unit": "ng·h/mL"}, {"measurement": "concentration", "setting": "[11]", "result": 110, "unit": "nM"}, {"measurement": "Tmax", "setting": "[12]", "result": 3.67, "unit": "h"}, {"measurement": "IC50", "setting": "[13]", "result": 225, "unit": "µM"}, {"measurement": "selectivity ratio", "setting": "[14]", "result": 43.2}]}]}
